In ChEMBL document CHEMBL3588761, “Design, synthesis and characterization of dual inhibitors against new targets FabG4 and HtdX of Mycobacterium tuberculosis” (Eur J Med Chem, 2015):
The source made the active and inactive calls. The calls are words filed in the database; no cut-off is given here.

Key:
[1] = Inhibition of Mycobacterium tuberculosis FabG4 assessed as reduction in NADH to NAD+ conversion using acetoacetyl-CoA substrate by UV-visible spectrophotometry
Procedure, shortened: (§1)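 50 mM HEPES pH 7.4 at 25 °C with 1 µM FabG4, 0.2 mM β-NADH, 0.5 mM acetoacetyl-CoA and 5% methanol. Started with substrate; A340 decrease read every 2 min. IC50 taken graphically from dose-response plots. Mode found by varying NADH at three inhibitor levels, using Lineweaver-Burk plots.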

[2] = Inhibition of Mycobacterium tuberculosis HtdX using crotonoyl-CoA substrate by UV-visible spectrophotometry
Procedure, shortened: (§2)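 50 mM HEPES pH 7.5 with 100 mM NaCl at 25 °C, containing 100 nM HtdX, 10 µM crotonoyl-CoA and 5% methanol. Started with substrate; A263 decrease read every 2 min. IC50 taken graphically from dose-response plots. Mode found by varying crotonoyl-CoA at three inhibitor levels, using Lineweaver-Burk plots.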

[3] = test system: Mycobacterium tuberculosis; experiment: Competitive inhibition of Mycobacterium tuberculosis FabG4 assessed as reduction in NADH to NAD+ conversion using acetoacetyl-CoA substrate and varying NADH levels by UV-visible spectrophotometry; procedure, shortened: as §1
[4] = test system: Mycobacterium tuberculosis; experiment: Binding affinity to Mycobacterium tuberculosis FabG4 assessed as first binding constant at 25 degC by isothermal titration calorimetry
Procedure, shortened: (§3)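 FabG4 at 4.5 µM in 50 mM HEPES pH 7.4 in the cell, titrated at 25 °C with 500 µM ligand in 5% methanol-buffer (0.4 µL then 19 × 2 µL, 120 s spacing). Buffer-ligand reference titration subtracted. Two sequential binding events, per monomer of the homodimer.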

[5] = test system: Mycobacterium tuberculosis; experiment: Binding affinity to Mycobacterium tuberculosis FabG4 assessed as second binding constant at 25 degC by isothermal titration calorimetry; procedure, shortened: as §3
[6] = test system: Mycobacterium tuberculosis; experiment: Induction of changes in secondary structure of Mycobacterium tuberculosis FabG4 assessed as helix level at 50 uM by CD spectroscopy (reference value: 25.9%)
[7] = test system: Mycobacterium tuberculosis; experiment: Induction of changes in secondary structure of Mycobacterium tuberculosis FabG4 assessed as beta-sheet level at 50 uM by CD spectroscopy (reference value: 6%)
[8] = test system: Mycobacterium tuberculosis; experiment: Induction of changes in secondary structure of Mycobacterium tuberculosis FabG4 assessed as turns level at 50 uM by CD spectroscopy (reference value: 34.6%)
[9] = test system: Mycobacterium tuberculosis; experiment: Induction of changes in secondary structure of Mycobacterium tuberculosis FabG4 assessed as unordered level at 50 uM by CD spectroscopy (reference value: 33.5%)
[10] = test system: Mycolicibacterium smegmatis; experiment: Antimycobacterial activity against Mycobacterium smegmatis str. MC2 155 assessed as inhibition of microbial growth incubated for 24 hrs by REMA method; type: functional; details: str. MC2 155, 24 h
Procedure, shortened: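 M. smegmatis mc2155 grown in 7H9 broth with 0.2% glycerol and 0.05% Tween 80 at 37 °C, 120 rpm, to mid-log (OD595 ~0.5). Diluted to OD595 0.0005 and exposed to drug for 24 h at 37 °C. Then 0.02% resazurin added for 40 min. MIC is the lowest concentration preventing the blue-to-pink change. Two repeats, averaged.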

[11] = Drug metabolism in culture media assessed as isoniazid release in presence of Mycobacterium smegmatis str. MC2 155 incubated for 24 hrs by HPLC method; type: physicochemical
Procedure, shortened: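 Compound incubated in culture medium with M. smegmatis for 24 h. Culture then lyophilised, redissolved and run on HPLC (100% methanol eluent, 1.2 mL/min), checking for an isoniazid peak.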

[12] = test system: Mycolicibacterium smegmatis; experiment: Inhibition of biofilm formation of Mycobacterium smegmatis str. MC2 155 at 20 ug/ml incubated at 37 degC without shaking for 4 weeks; type: functional; details: str. MC2 155, 672 h
Procedure, shortened: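 M. smegmatis mc2155 planktonic culture inoculated at 1% into Sauton's minimal medium without Tween-80. Inhibitor at 5, 10, 20, 50 and 100 µg/mL, with a no-inhibitor control. Plates sealed and held static at 37 °C for 4 weeks; biofilm formation assessed visually.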

[13] = test system: Mycobacterium tuberculosis; experiment: Competitive inhibition of Mycobacterium tuberculosis HtdX using varying crotonoyl-CoA substrate by UV-visible spectrophotometry; procedure, shortened: as §2
[14] = test system: Mycobacterium tuberculosis; experiment: Binding affinity to Mycobacterium tuberculosis HtdX assessed as binding constant at 25 degC by isothermal titration calorimetry
Procedure, shortened: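 HtdX at 10 µM in 50 mM HEPES pH 7.5 with 100 mM NaCl in the cell, titrated at 25 °C with 500 µM ligand in 5% methanol-buffer (0.4 µL then 19 × 2 µL). Buffer-ligand reference subtracted. Isotherm fitted to a one-site model.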

[15] = test system: Mycobacterium tuberculosis; experiment: Induction of changes in secondary structure of Mycobacterium tuberculosis HtdX assessed as helix level at 50 uM by CD spectroscopy (reference value: 12.2%)
[16] = test system: Mycobacterium tuberculosis; experiment: Induction of changes in secondary structure of Mycobacterium tuberculosis HtdX assessed as beta-sheet level at 50 uM by CD spectroscopy (reference value: 40.1%)
[17] = test system: Mycobacterium tuberculosis; experiment: Induction of changes in secondary structure of Mycobacterium tuberculosis HtdX assessed as turns level at 50 uM by CD spectroscopy (reference value: 12.6%)
[18] = test system: Mycobacterium tuberculosis; experiment: Induction of changes in secondary structure of Mycobacterium tuberculosis HtdX assessed as unordered level at 50 uM by CD spectroscopy (reference value: 35.2%)

SMILES | IC50 ([1]; read-out: IC50) | IC50 [2] | IC50 ([2]; read-out: IC50) | MIC [10] | also measured
O=C(O)[C@@H]1C(=O)N(c2ccccc2)[C@H]1c1ccncc1 (relative stereo) | 64.3 µM | Not Active | – | – | –
O=C(O)[C@@H]1C(=O)N(c2ccccc2)[C@H]1c1cccs1 (relative stereo) | – | Not Active | – | – | IC50 [1]: Not Active
O=C(O)[C@@H]1C(=O)N(c2ccccc2)[C@H]1c1ccco1 (relative stereo) | – | Not Active | – | – | IC50 [1]: Not Active
O=C1[C@@H](CO)[C@H](c2ccncc2)N1c1ccccc1 (relative stereo) | 666 µM | Not Active | – | – | –
O=C(NNC(=O)[C@@H]1C(=O)N(c2ccccc2)[C@H]1c1ccncc1)c1ccncc1 (relative stereo) | 15.2 µM | – | 22.3 µM | 15 µg/mL | inhibition [3]: Active; K [4]: 2.98 ×10⁵ /M; K [5]: 1.15 ×10³ /M; Activity [6]: 30%; Activity [7]: 5.7%; Activity [8]: 29.8%; Activity [9]: 34.4%; Drug metabolism [11]: metabolite_notdetected; inhibition at 20 µg/mL [12]: 100%
O=C(NNC(=O)[C@@H]1C(=O)N(c2ccccc2)[C@H]1c1cccs1)c1ccncc1 (relative stereo) | 26.1 µM | – | 10.3 µM | 20 µg/mL | inhibition [13]: Active; K [14]: 4.21 ×10⁵ /M; Activity [15]: 11.1%; Activity [16]: 50.6%; Activity [17]: 2.6%; Activity [18]: 35.7%
O=C(NNC(=O)[C@@H]1C(=O)N(c2ccccc2)[C@H]1c1ccco1)c1ccncc1 (relative stereo) | 27.6 µM | – | 17.6 µM | 15 µg/mL | –
O=C(NNC(=O)[C@@H]1C(=O)N(c2ccccc2)[C@H]1c1ccncc1)c1ccccc1 (relative stereo) | 39.9 µM | Not Active | – | – | –
NNC(=O)c1ccncc1 [ISONIAZID] | – | – | – | 10 µg/mL | –
